IC50 data for 17 compounds are collected here from ChEMBL document CHEMBL1153354, “Amide-containing diketoacids as HIV-1 integrase inhibitors: synthesis, structure-activity relationship analysis, and biological activity” (Bioorg Med Chem, 2009).

Test [1] concerns the target T1, Human immunodeficiency virus type 1 integrase (Human immunodeficiency virus 1, UniProt Q7ZJM1). The test is described as follows: Inhibition of HIV1 integrase strand transfer activity. Put shortly:
(§1)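 Wild-type IN (200 nM final) preincubated with inhibitor 30 min at 30 °C in buffer of 50 mM NaCl, 1 mM HEPES pH 7.5, 50 μM EDTA, 50 μM DTT, 10% glycerol, 7.5 mM MnCl2, 0.1 mg/mL BSA, 10 mM 2-mercaptoethanol, 10% DMSO, 25 mM MOPS pH 7.2. Then 20 nM 5'-32P-labeled linear oligonucleotide substrate added, 1 h further. Quenched with formamide/EDTA loading dye.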

Test [2] has as its target T1, Human immunodeficiency virus type 1 integrase. As to the kind of experiment: Inhibition of HIV1 integrase 3' processing activity. Put shortly:
as §1

T1 sequence (Q7ZJM1 whole entry): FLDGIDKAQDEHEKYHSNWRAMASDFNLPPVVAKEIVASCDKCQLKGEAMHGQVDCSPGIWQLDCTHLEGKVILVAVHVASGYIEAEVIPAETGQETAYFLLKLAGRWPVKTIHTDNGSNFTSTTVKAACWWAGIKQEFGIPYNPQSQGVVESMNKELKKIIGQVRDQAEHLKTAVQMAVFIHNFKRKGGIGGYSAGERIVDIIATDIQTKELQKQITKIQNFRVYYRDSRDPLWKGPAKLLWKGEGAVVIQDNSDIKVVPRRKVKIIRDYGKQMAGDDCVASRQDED

For the compound `Cc1cccc(C(=O)Nc2cccc(C(=O)/C=C(\O)C(=O)O)c2)c1O`, the IC50 in test [1] is 10 µM; in test [2], 48 µM.
The matching figures for `COc1ccc(C(=O)Nc2cccc(C(=O)/C=C(\O)C(=O)O)c2)cc1`: 19 µM and 95 µM.
The matching figures for `O=C(O)/C(O)=C/C(=O)c1cccc(NC(=O)c2ccccc2Cl)c1`: 18 µM and 92 µM.
In the same order, the values of `COc1ccccc1C(=O)Nc1cccc(C(=O)/C=C(\O)C(=O)O)c1` are 13 µM and 73 µM.
`COc1cccc(C(=O)Nc2cccc(C(=O)/C=C(\O)C(=O)O)c2)c1`: the half-inhibitory concentration (IC50) came to 12 µM in test [1] and 69 µM in test [2].
In the same order, the values of `COc1cc(/C=C/C(=O)Nc2cccc(C(=O)/C=C(\O)C(=O)O)c2)ccc1O` are 11 µM and 42 µM.
Turning to `O=C(/C=C/c1ccc(F)cc1)Nc1cccc(C(=O)/C=C(\O)C(=O)O)c1`, the half-maximal inhibitory concentration (IC50) in test [1] is 7 µM; in test [2] it was 22 µM.
The matching figures for `O=C(/C=C/c1ccc(Cl)cc1)Nc1cccc(C(=O)/C=C(\O)C(=O)O)c1`: 4 µM and 18 µM.
In the same order, the values of `O=C(O)/C(O)=C/C(=O)c1cccc(NC(=O)c2ccco2)c1` are 33 µM and over 100 µM.
Take `O=C(O)/C(O)=C/C(=O)c1cccc(NC(=O)c2ccccc2O)c1`: the 50% inhibitory concentration (IC50) was determined as 11 µM in test [1] and 41 µM in test [2].
The matching figures for `O=C(O)/C(O)=C/C(=O)c1cccc(NC(=O)c2cc([N+](=O)[O-])cc([N+](=O)[O-])c2O)c1`: 2 µM and 8 µM.
With `O=C(Cc1ccccc1)Nc1cccc(C(=O)/C=C(\O)C(=O)O)c1`, the IC50 in test [1] was 7 µM; in test [2], 56 µM.
In the same order, the values of `O=C(O)/C(O)=C/C(=O)c1cccc(NC(=O)c2ccc(O)cc2)c1` are 13 µM and 81 µM.
The matching figures for `COc1ccc(/C=C/C(=O)Nc2cccc(C(=O)/C=C(\O)C(=O)O)c2)cc1`: 11 µM and 30 µM.
In the case of `O=C(O)/C(O)=C/C(=O)c1cccc(NC(=O)c2cccc(Cl)c2)c1`, the results for the concentration for half-maximal inhibition (IC50) in test [1] and in test [2] were 15 µM and 57 µM, respectively.
In the same order, the values of `O=C(O)/C(O)=C/C(=O)c1cccc(NC(=O)c2ccccc2)c1` are 31 µM and over 100 µM.
With `O=C(/C=C/c1ccc(O)cc1)Nc1cccc(C(=O)/C=C(\O)C(=O)O)c1`, the IC50 in test [1] was found to be 7 µM; in test [2] it was 26 µM.

A word on the IC50: it is the concentration needed to halve the response being measured. Low readings indicate higher potency, high ones lower potency.
